An excerpt weighted towards active compounds, which were near 3.7% of everything screened.
KCNQ1 pot: potentiators or activators of KCNQ1 channel, primary screen, cell-based, thallium flux, high-throughput. 310,000 tested, 0.35% active. CHO-K1 KCNQ1, thallium flux FluxOR fluorescence; stronger effect = higher value. B-score at 10 µM;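 active = fluorescence ratio B-score, a plate-corrected score, at least three library SD, with initial intensity B-score within 5 SD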
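assay system = CHO-K1 cells stably expressing KCNQ1 | medium = assay buffer, equal DMSO in all wells | timing = 37 °C overnight plating, 90-min dark dye load, 20-min compound pretreatment | measured by = kinetic FluxOR thallium fluorescence, 10-s 1-Hz baseline, 110-s post-stimulus read | measure = fluorescence change relative to baseline, converted to B score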
Kir21 inh: inhibitors of mouse Kir2.1 inward-rectifier potassium channel. Inward rectifier potassium channel 2 (Mus musculus), P35561. HEK293-Kir2.1, FluxOR thallium flux fluorescence; stronger effect = lower value. B-score at 10 µM. 310,000 tested, 0.85% active. AID 1672, 2009;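 active = fluorescence ratio B-score at or below minus 3 SD of library scores, with starting-brightness B-score within 2 SD, cut at about -4.2 in these data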;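 note: channel flux triggered by added potassium and thallium sulfate stimulus; B-score of peak minus minimum fluorescence over baseline after thallium stimulus; more negative B-score means stronger Kir2.1 block with less thallium influx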
Target sequence (P35561 whole entry, looked up): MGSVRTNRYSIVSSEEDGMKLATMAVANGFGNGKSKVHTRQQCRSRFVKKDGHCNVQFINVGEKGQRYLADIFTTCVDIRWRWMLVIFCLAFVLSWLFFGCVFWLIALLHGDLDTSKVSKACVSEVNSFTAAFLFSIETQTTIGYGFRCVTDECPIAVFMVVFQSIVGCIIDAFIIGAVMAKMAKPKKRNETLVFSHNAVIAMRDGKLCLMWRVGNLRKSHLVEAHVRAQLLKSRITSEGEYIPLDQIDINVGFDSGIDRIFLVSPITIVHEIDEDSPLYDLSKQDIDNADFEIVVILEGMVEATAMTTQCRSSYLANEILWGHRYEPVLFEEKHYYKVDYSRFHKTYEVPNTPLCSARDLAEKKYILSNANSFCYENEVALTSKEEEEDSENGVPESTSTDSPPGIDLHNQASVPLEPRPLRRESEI
hERG protect: hERG rescue from dofetilide block, primary screen, cell-based, CHO-hERG, FluxOR thallium flux, dofetilide IC70; activation (rescue from dofetilide block), less the hit threshold, % at 10 µM; AID 1511, 2009; 310,000 tested, 0.51% active; Voltage-gated inwardly rectifying potassium channel KCNH2 (Homo sapiens), Q12809; dofetilide IC70 present;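 active = activation above the mean of controls blocked by dofetilide plus 5 SD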;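 note: thallium influx through hERG after potassium depolarization seen as dye fluorescence rise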
KCNK9 inh: KCNK9 potassium channel inhibitors, primary screen, HEK293 cells, thallium flux. FluxOR thallium flux fluorescence; stronger effect = lower value. B-score at 10 µM. 310,000 tested, 1.2% active;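 active = ratio B-score over 3 SD below the library mean, with starting fluorescence within 5 SD of its mean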;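 note: negative B-score means less thallium flux so channel inhibition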
KCNQ1 inh: inhibitors of human KCNQ1 channel, primary screen, cell-based, thallium flux, high-throughput. AID 2642, 2010. Potassium voltage-gated channel subfamily KQT member 1 (Homo sapiens), P51787. 310,000 tested, 1.3% active. CHO-K1 KCNQ1, FluxOR thallium flux fluorescence; stronger effect = higher value. B-score at 10 µM;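 active = compounds whose thallium flux B-score, printed positive for inhibition, exceeds three library SD while starting fluorescence stays within three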;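 note: channel opened by potassium depolarization with thallium stimulus after 20 min compound exposure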
KCNK3 block: human KCNK3 channel inhibitors, primary screen, CHO cells, FluxOR thallium flux, B-score | Potassium channel subfamily K member 3 (Homo sapiens), O14649 | AID 602410, 2012 | B-score at 10 µM | 340,000 tested, 0.84% active | FluxOR fluorescence; stronger effect = lower value;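 active = B-score under library mean minus 4 SD, starting fluorescence ratio at most library mean plus 5 SD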;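 note: more negative B-score means stronger inhibition of thallium flux through KCNK3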
KCNK9 block conf: KCNK9 potassium channel inhibitors, confirmation, HEK293 cells, thallium flux, duplicate. inhibition, % at 10 µM. shares compounds with KCNK9 inh. FluxOR thallium flux fluorescence. 4,900 tested, 43% active;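 active = thallium signal inhibited by more than 5 SD of the compound-free buffer control wells, on both duplicate plates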;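 note: 0% = assay buffer control wells without compound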
Kir2-1 spec: mouse Kir2.1 channel inhibition, confirmation, selectivity assay for KCNK9 modulator project, cell-based, HEK293, thallium flux; inhibition, % at 10 µM; AID 492993, 2010; Kir2.1 cells, FluxOR thallium flux fluorescence; shares compounds with KCNK9 inh; 4,900 tested, 4% active;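 active = thallium signal drop more than 5 SD beyond the mean of the no-compound control wells, seen in both duplicate plates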;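 note: signal is fluorescence rise after thallium addition divided by baseline fluorescence; plate controls were assay buffer only for no effect and full block by chlorpromazine control for full effect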
KCNK9 uninduced: thallium flux in non-induced HEK293 cells, confirmation, counter-screen for KCNK9 inhibitor project, cell-based, second counter screen, non-induced KCNK9-HEK293; FluxOR thallium flux; AID 492997, 2010; inhibition, % at 10 µM; 4,900 tested, 40% active; shares compounds with KCNK9 inh;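 active = thallium signal drop beyond 5 SD of the untreated control mean, on both duplicate plates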;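 note: plate controls were buffer only IC0 wells for no effect and SID17386958 at its maximal inhibitory level for full effect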
Active calls of the source: *; i = inactive; · = no result shown.

SMILES	KCNQ1 pot	Kir21 inh	hERG protect	KCNK9 inh	KCNQ1 inh	KCNK3 block	KCNK9 block conf	Kir2-1 spec	KCNK9 uninduced
c1ccc(OCc2noc(CN3CC[C@@H]4CCCC[C@H]4C3)n2)cc1	i	1.6	-10	i	i	i	·	·	·
O=C(Nc1nc(-c2ccccc2)nc2ccccc12)c1ccc(F)cc1	i	1.3	-12	-8.4*	i	i	30%*	i	i
Cc1cc(=O)n(CC(=O)Nc2cc(Cl)ccc2C)c(C(C)C)n1	i	0.06	-7	i	i	i	·	·	·
COc1ccc(N2CCN(C3CCCCC3NS(=O)(=O)c3ccc(Cl)cc3)CC2)cc1 (stereo not given)	i	1.1	-2	i	i	i	i	i	i
Cc1ccc2c(c1)C1CN(C)CCC1N2C(=O)c1cccc(S(=O)(=O)N(C)C)c1 (stereo not given)	i	1.1	-20	i	i	i	·	·	·
O=C(c1cccc(C(F)(F)F)c1)C1CCCN(Cc2cccn2-c2ncccn2)C1 (stereo not given)	i	-1.1	-24	i	i	i	i	i	i
Cc1ccc(C)c(NC(=O)CCN2CCc3ccccc3C2)c1	i	-2.8	-10	i	i	i	·	·	·
NCCSc1c(-c2ccccc2)[nH]c2ccccc12	i	-1.5	-13	i	i	i	·	·	·
O=C(NC(Cc1ccccc1)c1ccc2c(c1)OCCCO2)c1ccccc1F (stereo not given)	i	0.58	-9	i	i	i	·	·	·
CCN(CC)C(=O)[C@H]1C[C@H](CC(=O)NCCC2=CCCCC2)C(=O)N2CCc3c([nH]c4ccc(Cl)cc34)[C@]12C	·	·	·	·	·	i	·	·	·
Cc1[nH]n(-c2ccccc2)c(=O)c1/C=N/NC(=O)c1ccccc1F	i	-1.1	-12	i	i	i	·	·	·
CC(C)N(Cc1ccccc1)C(=O)COC(=O)CCC(=O)c1ccc(F)cc1	·	·	·	·	·	i	·	·	·
CCN(c1ccccc1)c1nc2ccsc2c(=O)s1	i	-1.3	-13	i	i	i	i	i	i
O=C(NC1CCCCC1)[C@H](CSCc1ccccc1)N1Cc2ccccc2C1=O	i	2.7	-8	i	i	i	i	i	i
CCOc1cccc(-c2c(C(=O)N/N=C/c3c(F)cccc3Cl)nnn2-c2nonc2N)c1	i	0.93	-10	-9.4*	i	i	i	i	i
COC(=O)C1=C(C)N(Cc2ccc(C)cc2)C(=O)/C1=C\c1ccc(O)c(OC)c1	i	-0.35	-21	-8.9*	i	i	62%*	i	40%*
COc1ccccc1OCC(=O)N(Cc1nnc(-c2ccccc2Cl)o1)C1CC1	i	-1.4	-13	i	i	i	·	·	·
COc1ccc(OC)c(S(=O)(=O)N2CCN(c3ccccc3)CC2)c1	i	-0.26	-11	i	i	i	·	·	·
COc1ccc(CCNC(=O)c2c([S-])n(-c3ccc(C)cc3)c3cccc[n+]23)cc1	i	0.18	-24	i	i	i	i	i	i
Cc1ccc(NC(=O)C(=O)NCc2ccc(/C=C(/C#N)C(=O)NCc3cccnc3)o2)cc1	i	-0.19	-8	i	i	i	·	·	·
CCCCCCCCNc1ncnc2[nH]ncc12	·	·	·	·	·	i	·	·	·
COc1ccc(NC(=O)COc2ccccc2F)cc1S(=O)(=O)N1CCCCC1	i	1.3	-14	-9.6*	i	i	i	i	i
Cc1ccc(-c2nc(C3CCN(S(=O)(=O)c4ccc(C(C)(C)C)cc4)CC3)no2)cc1	i	0.54	-7	i	i	i	i	i	i
COc1ccc(-c2noc(CSc3nnc(Cc4ccccc4)n3-c3ccc(Cl)cc3)n2)cc1	i	-0.53	-14	i	i	i	i	i	i
O=C(NC(c1ccccc1)c1c(O)ccc2ccccc12)c1ccccc1Cl (stereo not given)	i	0.05	-7	-10*	i	-9.4*	i	i	44%*
SMILES	KCNQ1 pot	Kir21 inh	hERG protect	KCNK9 inh	KCNQ1 inh	KCNK3 block	KCNK9 block conf	Kir2-1 spec	KCNK9 uninduced
CCOC(=O)C1CCCN(C/C=C/c2ccccc2)C1 (stereo not given)	i	1.3	-7	i	i	i	·	·	·
CC(=O)c1cccc(NC(=O)C(OC(=O)/C=C/c2ccc3c(c2)OCO3)c2ccccc2)c1 (stereo not given)	i	0.03	-15	-9.3*	i	i	24%*	i	i
O=S(=O)(/N=C(\Sc1ccc(Cl)cc1)c1ccccc1)c1ccccc1	i	-2.1	-23	i	i	i	·	·	·
COc1ccc(CNC(=O)C(c2ccc(C)cc2)N(Cc2cccs2)C(=O)c2ccc3c(c2)OCCO3)cc1 (stereo not given)	i	0.72	-17	i	i	i	i	i	i
O=C(OCc1cc(Cl)ccc1OC(F)F)c1ccc([N+](=O)[O-])o1	i	-0.52	-6	i	i	·	·	·	·
CC(=O)c1sc(NC(=O)CSCc2c(C)noc2C)nc1-c1ccccc1	·	·	·	·	·	i	·	·	·
COCCSc1nnc(NC(=O)COc2ccc3c(c2)OCO3)s1	i	1.9	-6	i	i	i	·	·	·
COc1ccc(Br)cc1CNc1ccc(N2CCOCC2)cc1	i	0.48	-8	i	i	i	·	·	·
O=S(=O)(c1cccc2nsnc12)N1CCN(Cc2ccccc2)CC1	i	-0.66	-8	i	i	i	i	i	i
O=C(O)c1ccccc1NSc1ccccc1[N+](=O)[O-]	i	0.23	-4	i	i	i	·	·	·
O=C(/C(=C/c1ccc(Cl)cc1)c1nc2ccccc2[nH]1)c1cccs1	i	-1.2	-17	-11*	6*	i	48%*	i	41%*
O=C(O)c1ccc2c(c1)C(=O)N(c1ccc([N+](=O)[O-])cn1)C2=O	i	-1	0	i	i	i	·	·	·
CCN(C(=O)CSc1nc2cc(C(F)(F)F)ccc2n1Cc1ccccc1)C1CCS(=O)(=O)C1 (stereo not given)	i	-0.93	-7	-10*	i	i	61%*	i	52%*
CC(C(=O)Nc1ccc(C#N)cc1)N1CCN(C(=O)C2CC2)CC1 (stereo not given)	·	·	·	·	·	i	·	·	·

Screens (PubChem)
